This is an account of results in ChEMBL document CHEMBL2157901, “Synthesis, biological evaluation and molecular modeling of dihydro-pyrazolyl-thiazolinone derivatives as potential COX-2 inhibitors” (Bioorg Med Chem, 2012).

The source made the active and inactive calls. No cut-off for these calls is given here.

Data set [1] has as its target T1, Prostaglandin G/H synthase 2 (Homo sapiens, UniProt P35354).
T1 sequence (P35354 whole entry): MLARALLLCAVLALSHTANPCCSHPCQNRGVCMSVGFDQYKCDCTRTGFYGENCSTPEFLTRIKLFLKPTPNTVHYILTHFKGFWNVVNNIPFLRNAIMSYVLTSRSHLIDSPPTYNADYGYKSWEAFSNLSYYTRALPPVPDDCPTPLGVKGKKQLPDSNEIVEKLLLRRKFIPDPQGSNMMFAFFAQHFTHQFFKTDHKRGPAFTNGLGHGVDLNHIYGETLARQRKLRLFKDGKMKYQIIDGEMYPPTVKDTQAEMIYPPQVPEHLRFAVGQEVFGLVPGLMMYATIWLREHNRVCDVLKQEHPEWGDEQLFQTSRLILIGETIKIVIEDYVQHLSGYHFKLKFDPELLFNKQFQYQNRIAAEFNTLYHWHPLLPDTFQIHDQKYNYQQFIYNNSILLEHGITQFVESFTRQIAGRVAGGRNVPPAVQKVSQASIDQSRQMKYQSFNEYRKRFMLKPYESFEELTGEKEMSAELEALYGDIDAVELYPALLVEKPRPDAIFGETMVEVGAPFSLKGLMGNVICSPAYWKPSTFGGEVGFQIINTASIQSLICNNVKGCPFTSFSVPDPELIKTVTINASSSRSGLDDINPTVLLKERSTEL
Description: Inhibition of COX-2 by chemiluminescent assay.

Data set [2] concerns the target Prostaglandin G/H synthase 1 (Homo sapiens, UniProt P23219). Description: Inhibition of COX-1 by chemiluminescent assay.
Data set [3] can be described thus: Cytotoxicity against LPS-activated mouse RAW264.7 cells after 24 hrs by MTT method. Format: cell-based. The conditions noted are these: LPS-activated RAW264.7 cells. In outline:
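MTT assay in RAW264.7 cells grown in DMEM with 5% FBS, penicillin and streptomycin at 37 °C under 5% CO₂. Cells were seeded at 5 × 10⁴ per well and exposed for 24 h to compounds diluted from DMSO stocks (0.1% DMSO final). MTT (4 mg/mL) was added 4 h before the end, then plates were centrifuged and supernatant removed. CC₅₀ is the concentration cutting viability to 50%; mean of three experiments in triplicate.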
(Tetrazolium dyes change colour on reduction, which living cells bring about.)

Data set [4] can be described thus: Selectivity index, ratio of IC50 for COX-1 to IC50 for COX-2. The method, boiled down:
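COX-1 and COX-2 inhibition measured with a chemiluminescent enzyme assay kit. Each IC₅₀ (50% enzyme inhibition) is the mean of two determinations. Selectivity index taken as COX-1 IC₅₀ divided by COX-2 IC₅₀.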

In data set [5] the test system is RAW264.7. The data set is described as follows: Inhibition of LPS-induced COX-2 expression in mouse RAW264.7 cells at >1.25 uM by Western blot analysis. The class given is functional, cell-based. (A western blot detects proteins with antibodies after separation by electrophoresis.)

Chain of Prostaglandin G/H synthase 1 (P23219 whole entry): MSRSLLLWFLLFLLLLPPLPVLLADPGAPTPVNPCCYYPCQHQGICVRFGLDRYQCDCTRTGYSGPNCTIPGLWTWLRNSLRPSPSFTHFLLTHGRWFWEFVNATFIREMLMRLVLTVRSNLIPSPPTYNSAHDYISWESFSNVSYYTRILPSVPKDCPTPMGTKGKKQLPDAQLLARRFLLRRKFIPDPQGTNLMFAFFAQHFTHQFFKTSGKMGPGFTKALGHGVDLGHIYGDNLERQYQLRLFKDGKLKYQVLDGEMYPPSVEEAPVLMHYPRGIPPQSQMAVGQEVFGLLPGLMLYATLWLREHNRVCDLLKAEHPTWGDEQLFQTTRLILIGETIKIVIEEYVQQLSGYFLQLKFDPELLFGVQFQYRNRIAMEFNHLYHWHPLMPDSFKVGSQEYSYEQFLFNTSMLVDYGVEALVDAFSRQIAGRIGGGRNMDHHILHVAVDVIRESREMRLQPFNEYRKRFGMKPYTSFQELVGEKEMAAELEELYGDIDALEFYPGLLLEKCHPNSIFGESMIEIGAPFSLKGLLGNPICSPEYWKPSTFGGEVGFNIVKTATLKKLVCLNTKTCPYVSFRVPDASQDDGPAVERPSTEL

Regarding `Cc1cccc(C2CC(c3ccc(Cl)c(Cl)c3)=NN2C2=NC(=O)CS2)c1` (stereo unspecified), the figures for the IC50 in data set [1] and in data set [2] were 7.2 µM and above 50 µM, respectively. Besides, half-maximal cytotoxicity in data set [3] (CC50 at 24 h) was put at 204 µM. Further, the Ratio IC50 in data set [4] is above 6.9.

In the case of `O=C1CSC(N2N=C(c3ccc(Cl)c(Cl)c3)CC2c2ccc(Br)cc2)=N1` (stereo unspecified), the IC50 (usually the midpoint of a concentration-inhibition curve) is 7.6 µM in data set [1] and 48.5 µM in data set [2]. Moreover, the CC50 – broadly, the concentration giving 50% cytotoxicity – at 24 h in data set [3] was 280 µM. In data set [4], the Ratio IC50 was 6.4.

Consider `O=C1CSC(N2N=C(c3ccc(Cl)c(Cl)c3)CC2c2ccc(Cl)cc2)=N1` (stereo unspecified), for which the IC50 in data set [1] is 11.7 µM; in data set [2], 37.7 µM. In addition, in data set [3], it took 187 µM to reach half-maximal cytotoxicity (CC50 at 24 h). For the same molecule, the Ratio IC50 in data set [4] was 3.2.

For the molecule `Cc1cccc(C2CC(c3ccc(C)c(C)c3)=NN2C2=NC(=O)CS2)c1` (stereo unspecified), the results for the IC50 in data set [1] and in data set [2] were 2.7 µM and above 50 µM, respectively. The CC50 at 24 h in data set [3] was determined as 237 µM. Besides, the Ratio IC50 in data set [4] was above 18.5.

Consider `Cc1ccccc1C1CC(c2ccc(Cl)c(Cl)c2)=NN1C1=NC(=O)CS1` (stereo unspecified), for which the IC50 in data set [1] was 16.3 µM; in data set [2], 45.6 µM. In data set [3], the CC50 at 24 h turned out to be 179 µM. Moreover, the Ratio IC50 in data set [4] is 2.8.

With `Cc1ccc(C2=NN(C3=NC(=O)CS3)C(c3ccc(F)cc3)C2)cc1C` (stereo unspecified), the IC50 in data set [1] is 6.4 µM; in data set [2] it was 40.8 µM. The same molecule had a CC50 at 24 h in data set [3] of 246 µM. Besides, in data set [4], the Ratio IC50 worked out at 6.4.

Consider `Cc1ccc(C2=NN(C3=NC(=O)CS3)C(c3ccccc3Cl)C2)cc1C` (stereo unspecified), for which the IC50 in data set [1] was determined as 7.2 µM; in data set [2], 44.1 µM. This molecule also showed a CC50 at 24 h in data set [3] of 227 µM. For the same molecule, in data set [4], the Ratio IC50 was determined as 6.1.

For the molecule `O=C1CSC(N2N=C(c3ccc(Cl)c(Cl)c3)CC2c2ccccc2Cl)=N1` (stereo unspecified), the IC50 in data set [1] turned out to be 18.4 µM; in data set [2], 40.2 µM. This molecule displayed a CC50 at 24 h in data set [3] of 143 µM. Also, in data set [4], the Ratio IC50 was 2.2.

Take `Cc1ccc(C2=NN(C3=NC(=O)CS3)C(c3ccc(Br)cc3)C2)cc1C` (stereo unspecified): the values for the IC50 in data set [1] and in data set [2] were 1.8 µM and above 50 µM, respectively. In data set [3], this molecule yielded a CC50 at 24 h of 365 µM. For the same molecule, in data set [4], the Ratio IC50 was above 27.8.

Consider `Cc1ccc(C2=NN(C3=NC(=O)CS3)C(c3ccccc3)C2)cc1C` (stereo unspecified), for which the IC50 in data set [1] came to 0.5 µM; in data set [2], 42.4 µM. In data set [5], the inhibition entry was “Active”. Besides, the CC50 at 24 h in data set [3] is above 450 µM. Further, the Ratio IC50 in data set [4] was found to be 84.8.

Take `O=C1CSC(N2N=C(c3ccc(Cl)c(Cl)c3)CC2c2ccccc2)=N1` (stereo unspecified): the IC50 in data set [1] was determined as 2.7 µM; in data set [2] it was 33.2 µM. This molecule showed a 50% cytotoxic concentration (CC50) at 24 h in data set [3] of 295 µM. Besides, the Ratio IC50 in data set [4] came to 12.3.

On to `Cc1ccc(C2=NN(C3=NC(=O)CS3)C(c3cccc(Cl)c3)C2)cc1C` (stereo unspecified), for which the IC50 is 5.2 µM in data set [1] and above 50 µM in data set [2]. This molecule also returned a 50% cytotoxic concentration (CC50) at 24 h in data set [3] of 178 µM. Moreover, the Ratio IC50 in data set [4] was above 9.6.

Consider `COc1ccc(C2CC(c3ccc(C)c(C)c3)=NN2C2=NC(=O)CS2)cc1` (stereo unspecified), for which the IC50 in data set [1] is 2.9 µM; in data set [2] it was above 50 µM. The molecule also gave a CC50 at 24 h in data set [3] of 387 µM. Besides, the Ratio IC50 in data set [4] is above 17.2.

With `O=C1CSC(N2N=C(c3ccc(Cl)c(Cl)c3)CC2c2cccc(Cl)c2)=N1` (stereo unspecified), the values for the IC50 in data set [1] and in data set [2] were 16.1 µM and above 50 µM, respectively. The molecule also registered a CC50 at 24 h in data set [3] of 165 µM. For the same molecule, in data set [4], the Ratio IC50 was above 3.1.

As to `COc1ccc(C2CC(c3ccc(Cl)c(Cl)c3)=NN2C2=NC(=O)CS2)cc1` (stereo unspecified), the figures for the IC50 in data set [1] and in data set [2] were 6.8 µM and above 50 µM, respectively. In data set [3], the cytotoxic concentration (CC50) at 24 h came to 264 µM. The Ratio IC50 in data set [4] is above 7.4.

On to `Cc1ccc(C2=NN(C3=NC(=O)CS3)C(c3ccccc3C)C2)cc1C` (stereo unspecified), for which the IC50 in data set [1] was determined as 6.3 µM; in data set [2] it was 47.2 µM. In data set [3], this molecule gave a CC50 at 24 h of 317 µM. The Ratio IC50 in data set [4] was determined as 7.5.

Take `Cc1ccc(C2=NN(C3=NC(=O)CS3)C(c3ccc(Cl)cc3)C2)cc1C` (stereo unspecified): the IC50 in data set [1] is 4.5 µM; in data set [2], 48.6 µM. The molecule further had a half-maximal cytotoxic concentration (CC50) at 24 h in data set [3] of 226 µM. In data set [4], the Ratio IC50 amounted to 10.8.

For `Cc1ccc(C2CC(c3ccc(C)c(C)c3)=NN2C2=NC(=O)CS2)cc1` (stereo unspecified), the half-maximal inhibitory concentration (IC50) in data set [1] turned out to be 1.2 µM; in data set [2], 45.3 µM. Moreover, the CC50 at 24 h in data set [3] worked out at 384 µM. Also, the Ratio IC50 in data set [4] amounted to 37.8.

For `Cc1ccc(C2CC(c3ccc(Cl)c(Cl)c3)=NN2C2=NC(=O)CS2)cc1` (stereo unspecified), the IC50 in data set [1] came to 4.7 µM; in data set [2] it was 44.3 µM. The molecule also had a CC50 at 24 h in data set [3] of 279 µM. Besides, in data set [4], the Ratio IC50 stood at 9.4.

Regarding `O=C1CSC(N2N=C(c3ccc(Cl)c(Cl)c3)CC2c2ccc(F)cc2)=N1` (stereo unspecified), the IC50 in data set [1] was 19.4 µM; in data set [2], 34.3 µM. Further, the midpoint of cytotoxicity in data set [3], the CC50 at 24 h, lay at 139 µM. The Ratio IC50 in data set [4] worked out at 1.8.
